Experimental data pooled from the literature.
Protocols differ between the studies behind these lines.
Cell line: DU-145
Read-out: cell growth or viability

The GI50 of `CCc1cc(CN2CCc3cc(O)c(OC)cc3C2)cc(CC)c1CC` is reported as 63000 nM (WST-1; 96 h).
For `COc1ccc(C(=O)/C=C/c2cccc(Cl)c2)cc1S(N)(=O)=O`, the GI50 was 3600 nM (SRB; 48 h).
`COc1cc2c(cc1OS(N)(=O)=O)CCN(Cc1cc(Cl)c(OC)c(OC)c1)C2` has a GI50 of 40 nM (WST-1; 96 h).
The GI50 of `COc1ccccc1/C=C/C(=O)c1ccc(OC)c(S(N)(=O)=O)c1` is reported as 3200 nM (SRB; 48 h).
`COc1cc2c(cc1OS(N)(=O)=O)CCN(Cc1cccc(C(C)=O)c1)C2` gave a GI50 of 1850 nM (WST-1; 96 h).
The GI50 of `COc1ccc(C(=O)/C=C/c2ccc(Cl)c(Cl)c2)cc1S(N)(=O)=O` is reported as 3500 nM (SRB; 48 h).
`COc1cc2c(cc1O)CCN(C(=O)c1cc(OC)c(OC)c(OC)c1)C2` gave a GI50 of 921 nM (WST-1; 96 h).
For `COc1ccc(-c2ccc(-c3ccc(C(=N)N)nc3)s2)cc1`, the GI50 was 1770 nM.
`COc1ccc(C(=O)/C=C/c2cccc3ccccc23)cc1S(N)(=O)=O` has a GI50 of 2800 nM (SRB; 48 h).
With `S=C([S][Au-][P+](CCCCCC[P+]([Au-][S]C(=S)n1cccn1)(c1ccccc1)c1ccccc1)(c1ccccc1)c1ccccc1)n1cccn1` the GI50 was 1310 nM.
For `CCOc1cc(CN2CCc3cc(O)c(OC)cc3C2)cc(OCC)c1OCC`, the GI50 was greater than 100000 nM (WST-1; 96 h).
The GI50 of `COc1cccc(S(=O)(=O)N2CCc3cc(OS(N)(=O)=O)c(OC)cc3C2)c1` is reported as 56700 nM (WST-1; 96 h).
The GI50 of `COc1ccc(C(=O)/C=C/c2cccc(Br)c2)cc1S(N)(=O)=O` is reported as 3600 nM (SRB; 48 h).
The GI50 of `COc1cc2c(cc1O)CCN(Cc1cc(Cl)c(OC)c(OC)c1)C2` is reported as 900 nM (WST-1; 96 h).
With `COc1cccc(Oc2ccccc2NC(=O)CNC(=O)c2cccc3ccccc23)c1` the GI50 was 708 nM (SRB; 48 h).
The GI50 of `COc1cccc(C(=O)N2CCc3cc(O)c(OC)cc3C2)c1` is reported as 31300 nM (WST-1; 96 h).
The GI50 of `COc1cc2c(cc1O)CCN(Cc1cc(Br)c(OC)c(OC)c1)C2` is reported as 300 nM (WST-1; 96 h).
With `COc1ccc(C(=O)/C=C/c2c(F)cccc2Cl)cc1S(N)(=O)=O` the GI50 was 3300 nM (SRB; 48 h).
The GI50 of `COc1cc2c(cc1O)CCN(Cc1cccc(OC)c1OC)C2` is reported as greater than 100000 nM (WST-1; 96 h).
